For 3 compounds, Ki and Km results are on record in paper PMC11677264 (Biochemistry, 2023).

In series [1] the target is T1, AmgK (N-acetylmuramic acid/N-acetylglucosamine kinase) (Pseudomonas aeruginosa, UniProt Q9I5U1). The series can be described thus: 2D-ITC, fit to ordered-sequential rate equation. Format: biochemical. The gist of the method: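 AmgK in the calorimeter cell (650 nM with NAM, 300 nM with NAG) with ATP at 13.5 mM. Eighteen 1 μL injections of NAM or NAG (160 mM syringe stock), ~800 μM sugar at the start of each, spaced ≥1200 s. Run ~8–10 h with stirring, in duplicate. Thermograms converted to rate versus [ATP] versus [sugar] data sets and fitted to the ordered-sequential equation.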

The target in series [2] is T1, AmgK (N-acetylmuramic acid/N-acetylglucosamine kinase). The series can be described thus: pyruvate kinase/lactate dehydrogenase-coupled ATP-recycling assay, NADH at […] nm. Type of series: biochemical.
For series [3], the system named is Nc1ncnc2c1ncn2[C@@H]1O[C@H](COP(=O)(O)OP(=O)(O)OP(=O)(O)O)[C@@H](O)[C@H]1O. The series can be described thus: purified protein. The settings on record: saturating NAG 4 mM.

As a reminder, the Ki is a dissociation constant, usually derived from enzyme kinetics or from competition with a known ligand. Low values mean tighter binding, high ones weaker binding. For orientation: Km means the concentration of substrate that gives half-maximal velocity.

T1 sequence (Q9I5U1 whole entry): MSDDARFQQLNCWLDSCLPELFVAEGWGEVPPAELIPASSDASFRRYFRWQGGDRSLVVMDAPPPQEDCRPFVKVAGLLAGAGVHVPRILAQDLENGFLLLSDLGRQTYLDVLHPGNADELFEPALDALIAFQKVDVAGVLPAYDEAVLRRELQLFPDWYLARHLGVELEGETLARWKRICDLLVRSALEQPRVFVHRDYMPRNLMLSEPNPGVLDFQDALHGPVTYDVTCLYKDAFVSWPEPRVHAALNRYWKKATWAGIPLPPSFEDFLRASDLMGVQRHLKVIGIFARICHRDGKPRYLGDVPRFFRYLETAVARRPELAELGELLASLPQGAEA

Compound `Nc1ncnc2c1ncn2[C@@H]1O[C@H](COP(=O)(O)OP(=O)(O)O)[C@@H](O)[C@H]1O` [ADP] came in with a Ki in series [1] of 694 ± 128 µM.

On to `Nc1ncnc2c1ncn2[C@@H]1O[C@H](COP(=O)(O)OP(=O)(O)NP(=O)(O)O)[C@@H](O)[C@H]1O` [AMP-PNP], for which, in series [2], the affinity corresponds to a Ki of 471 ± 169 µM.

“AmgK (N-acetylmuramic acid/N-acetylglucosamine kinase) (Pseudomonas aeruginosa PAO1)”: the Km in series [3] came to 70 ± 12 µM.
